Laboratory results: ChEMBL document CHEMBL1250553, “Synthesis, cytotoxicity and liposome preparation of 28-acetylenic betulin derivatives” (Bioorg Med Chem, 2010)
Active and inactive are the calls of the source. The calls are words filed in the database; no cut-off is given here.

What was measured:
[1] = tested on: 518A2; test: Cytotoxicity against human 518A2 cells at 30 uM after 96 hrs by sulforhodamine B assay; format: functional, cell-based
In short: (§1)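 Growth inhibition at the highest tested concentration, 30 µM, after 96 h exposure in 96-well plates. Read by SRB staining as % viable cells relative to untreated controls, from at least three independent experiments.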

[2] = tested on: A-431; test: Cytotoxicity against human A431 cells at 30 uM after 96 hrs by sulforhodamine B assay; format: functional, cell-based; in short: as §1
[3] = tested on: A253; test: Cytotoxicity against human A253 cells at 30 uM after 96 hrs by sulforhodamine B assay; format: functional, cell-based; in short: as §1
[4] = tested on: FaDu; test: Cytotoxicity against human FADU cells at 30 uM after 96 hrs by sulforhodamine B assay; format: functional, cell-based; in short: as §1
[5] = tested on: A549; test: Cytotoxicity against human A549 cells at 30 uM after 96 hrs by sulforhodamine B assay; format: functional, cell-based; in short: as §1
[6] = tested on: A2780; test: Cytotoxicity against human A2780 cells at 30 uM after 96 hrs by sulforhodamine B assay; format: functional, cell-based; in short: as §1
[7] = tested on: DLD-1; test: Cytotoxicity against human DLD1 cells at 30 uM after 96 hrs by sulforhodamine B assay; format: functional, cell-based; in short: as §1
[8] = tested on: HCT-8; test: Cytotoxicity against human HCT8 cells at 30 uM after 96 hrs by sulforhodamine B assay; format: functional, cell-based; in short: as §1
[9] = tested on: HCT-116; test: Cytotoxicity against human HCT116 cells at 30 uM after 96 hrs by sulforhodamine B assay; format: functional, cell-based; in short: as §1
[10] = tested on: HT-29; test: Cytotoxicity against human HT-29 cells at 30 uM after 96 hrs by sulforhodamine B assay; format: functional, cell-based; in short: as §1
[11] = tested on: SW480; test: Cytotoxicity against human SW480 cells at 30 uM after 96 hrs by sulforhodamine B assay; format: functional, cell-based; in short: as §1
[12] = tested on: 8505C; test: Cytotoxicity against human 8505C cells at 30 uM after 96 hrs by sulforhodamine B assay; format: functional, cell-based; in short: as §1
[13] = tested on: SW-1736; test: Cytotoxicity against human SW1736 cells at 30 uM after 96 hrs by sulforhodamine B assay; format: functional, cell-based; in short: as §1
[14] = tested on: MCF7; test: Cytotoxicity against human MCF7 cells at 30 uM after 96 hrs by sulforhodamine B assay; format: functional, cell-based; in short: as §1
[15] = species: Homo sapiens; test: Cytotoxicity against human liposarcoma cells at 30 uM after 96 hrs by sulforhodamine B assay; format: functional, cell-based; in short: as §1
[16] = Cytotoxicity against human 518A2 cells after 96 hrs by sulforhodamine B assay; format: functional, cell-based; conditions: 518A2, 96 h
In short: (§2)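 Human tumour cell lines in 96-well plates, exposed to test compounds for 96 h, then read by colorimetric sulforhodamine B staining. Viable cells are expressed as % of untreated controls. IC50 is taken from dose–response curves, top concentration 30 µM, as the mean of at least three independent experiments (variation generally 10%). Compounds are given as DMSO solutions or as an aqueous liposomal formulation.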

[17] = Cytotoxicity against human A253 cells after 96 hrs by sulforhodamine B assay; format: functional, cell-based; conditions: A253, 96 h; in short: as §2
[18] = Cytotoxicity against human liposarcoma cells after 96 hrs by sulforhodamine B assay; format: functional, cell-based; in short: as §2
[19] = tested on: A2780; test: Induction of apoptosis in human A2780 cells assessed as floating cells at IC90 concentration after 24 hrs by Trypan blue exclusion test; format: functional, cell-based
In short: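 A2780 ovarian cancer cells treated for 24 h. Floating cells are collected and scored by trypan-blue exclusion: apoptotic cells exclude the dye, necrotic cells stain blue.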

[20] = tested on: SW480; test: Induction of apoptosis in human SW480 cells assessed as DNA ladder formation at IC90 concentration after 24 hrs by DNA gel electrophoresis analysis; format: functional, cell-based
In short: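 SW480 colon cancer cells treated for 24 h. Floating cells are collected, and DNA is analysed by gel electrophoresis for endonuclease-generated fragment laddering.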

[21] = tested on: A2780 (Homo sapiens); test: Induction of apoptosis in human A2780 cells assessed as floating cells at IC90 concentration after 24 hrs by Trypan blue exclusion test
[22] = tested on: SW480 (Homo sapiens); test: Induction of apoptosis in human SW480 cells assessed as DNA ladder formation at IC90 concentration after 24 hrs by DNA gel electrophoresis analysis
[23] = tested on: A-431; test: Cytotoxicity against human A431 cells after 96 hrs by sulforhodamine B assay; format: functional, cell-based; conditions: A-431, 96 h; in short: as §2
[24] = tested on: FaDu; test: Cytotoxicity against human FADU cells after 96 hrs by sulforhodamine B assay; format: functional, cell-based; in short: as §2
[25] = tested on: A549; test: Cytotoxicity against human A549 cells after 96 hrs by sulforhodamine B assay; format: functional, cell-based; conditions: A549, 96 h; in short: as §2
[26] = tested on: A2780; test: Cytotoxicity against human A2780 cells after 96 hrs by sulforhodamine B assay; format: functional, cell-based; conditions: A2780, 96 h; in short: as §2
[27] = tested on: DLD-1; test: Cytotoxicity against human DLD1 cells after 96 hrs by sulforhodamine B assay; format: functional, cell-based; conditions: DLD-1, 96 h; in short: as §2
[28] = tested on: HCT-8; test: Cytotoxicity against human HCT8 cells after 96 hrs by sulforhodamine B assay; format: functional, cell-based; conditions: HCT-8, 96 h; in short: as §2
[29] = tested on: HCT-116; test: Cytotoxicity against human HCT116 cells after 96 hrs by sulforhodamine B assay; format: functional, cell-based; conditions: HCT-116, 96 h; in short: as §2
[30] = tested on: HT-29; test: Cytotoxicity against human HT-29 cells after 96 hrs by sulforhodamine B assay; format: functional, cell-based; conditions: HT-29, 96 h; in short: as §2
[31] = tested on: SW480; test: Cytotoxicity against human SW480 cells after 96 hrs by sulforhodamine B assay; format: functional, cell-based; conditions: SW480, 96 h; in short: as §2
[32] = tested on: 8505C; test: Cytotoxicity against human 8505C cells after 96 hrs by sulforhodamine B assay; format: functional, cell-based; in short: as §2
[33] = tested on: SW-1736; test: Cytotoxicity against human SW1736 cells after 96 hrs by sulforhodamine B assay; format: functional, cell-based; conditions: SW-1736, 96 h; in short: as §2
[34] = tested on: MCF7; test: Cytotoxicity against human MCF7 cells after 96 hrs by sulforhodamine B assay; format: functional, cell-based; conditions: MCF7, 96 h; in short: as §2

Row | Structure (SMILES) | inhibition [7] | IC50 [16] | IC50 [17] | IC50 [18] | IC50 [23] | IC50 [24] | IC50 [25] | IC50 [26] | IC50 [27] | IC50 [28] | IC50 [29] | IC50 [30] | IC50 [31] | IC50 [32] | IC50 [33] | IC50 [34] | further results
1 | C=C(C)[C@@H]1CC[C@]2([C@H](O)C#Cc3ccccc3)CC[C@]3(C)[C@H](CC[C@@H]4[C@@]5(C)CC[C@H](OC(C)=O)C(C)(C)[C@@H]5CC[C@]43C)[C@@H]12 | inactive |  |  |  |  |  |  |  |  |  |  |  |  |  |  |  | inhibition [1]: inactive; inhibition [2]: inactive; inhibition [3]: inactive; inhibition [4]: inactive; inhibition [5]: inactive; inhibition [6]: inactive; inhibition [8]: inactive; inhibition [9]: inactive; inhibition [10]: inactive; inhibition [11]: inactive; inhibition [12]: inactive; inhibition [13]: inactive; inhibition [14]: inactive; inhibition [15]: inactive
2 | C=C(C)[C@@H]1CC[C@]2([C@H](O)C#CC(=O)OC)CC[C@]3(C)[C@H](CC[C@@H]4[C@@]5(C)CC[C@H](OC(C)=O)C(C)(C)[C@@H]5CC[C@]43C)[C@@H]12 |  | 5.9 µM | 2.7 µM | 4.2 µM |  |  |  |  |  |  |  |  |  |  |  |  | Activity [19]: Active; Activity [20]: Active; Activity [21]: Active; Activity [22]: Active
3 | C=C(C)[C@@H]1CC[C@]2([C@H](O)c3nn[nH]c3C(=O)OC)CC[C@]3(C)[C@H](CC[C@@H]4[C@@]5(C)CC[C@H](OC(C)=O)C(C)(C)[C@@H]5CC[C@]43C)[C@@H]12 |  | 14.8 µM | 10.3 µM | 18.2 µM | 16.6 µM | 15.1 µM | 17.3 µM | 13.4 µM | 15.5 µM | 13.9 µM | 15.6 µM | 18.2 µM | 14.7 µM | 15.4 µM | 11.8 µM | 14.8 µM | 
4 | C=C(C)[C@@H]1CC[C@]2([C@H](O)c3c(C(=O)OCC)n[nH]c3C(=O)OC)CC[C@]3(C)[C@H](CC[C@@H]4[C@@]5(C)CC[C@H](OC(C)=O)C(C)(C)[C@@H]5CC[C@]43C)[C@@H]12 | inactive | 16.4 µM | 13.2 µM | 14 µM | 11.7 µM | 13.9 µM | 18.2 µM | 13.2 µM |  | 13.4 µM | 14 µM | 17 µM | 11.4 µM | 12 µM | 19.2 µM | 11.3 µM | 
5 | C=C(C)[C@@H]1CC[C@]2([C@@H]3OC(=O)C=C3NC3CC3)CC[C@]3(C)[C@H](CC[C@@H]4[C@@]5(C)CC[C@H](OC(C)=O)C(C)(C)[C@@H]5CC[C@]43C)[C@@H]12 |  | 6.2 µM | 4.2 µM | 5.8 µM | 2.9 µM | 6 µM | 6.6 µM | 2.5 µM | 4.7 µM | 1.9 µM | 3.2 µM | 5.1 µM | 8 µM | 6 µM | 3.9 µM | 4 µM | 
6 | C=C(C)[C@@H]1CC[C@]2([C@@H]3OC(=O)C=C3N3CCCC3)CC[C@]3(C)[C@H](CC[C@@H]4[C@@]5(C)CC[C@H](OC(C)=O)C(C)(C)[C@@H]5CC[C@]43C)[C@@H]12 |  | 4.7 µM | 4.6 µM | 6 µM | 2.1 µM | 6.3 µM | 7.8 µM | 2.2 µM | 5.4 µM | 0.5 µM | 2.1 µM | 3.9 µM | 5.7 µM | 5.3 µM | 4.1 µM | 3.7 µM | 
